How the values were obtained:
[1] = target: T1, Angiotensin II receptor (Rattus norvegicus) (UniProt P29089+P25095+P35351); assay: Ratio of IC50 at Angiotensin II type 1 and angiotensin II type 2 receptors; type: protein assay
Procedure, shortened: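 AT2 IC50 divided by AT1 IC50. Both come from [125I][Sar1,Ile8]Ang II displacement on rat adrenal membrane homogenates, with 10^-6 M losartan (AT2) or 10^-6 M PD123177 (AT1) present. Each was run in duplicate.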

[2] = target: T2, Angiotensin II receptor (AT-1) type-1 (Rattus norvegicus, UniProt P29089+P25095); assay: Inhibition of [125I]-[Sar1,Ile8]Ang II binding at rat angiotensin II (type 1) receptor.; type: protein assay
T2 sequence (P29089 whole entry): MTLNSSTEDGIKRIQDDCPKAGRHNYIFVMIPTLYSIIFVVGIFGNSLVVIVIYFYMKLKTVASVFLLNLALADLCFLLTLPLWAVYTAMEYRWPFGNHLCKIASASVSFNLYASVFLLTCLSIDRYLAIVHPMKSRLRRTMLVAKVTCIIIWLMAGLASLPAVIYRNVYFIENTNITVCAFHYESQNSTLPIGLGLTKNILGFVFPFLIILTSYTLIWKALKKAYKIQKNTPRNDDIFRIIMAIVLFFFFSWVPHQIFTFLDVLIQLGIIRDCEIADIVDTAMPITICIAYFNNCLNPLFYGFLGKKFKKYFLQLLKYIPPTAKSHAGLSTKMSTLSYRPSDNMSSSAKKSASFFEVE
T2 sequence (P25095 whole entry): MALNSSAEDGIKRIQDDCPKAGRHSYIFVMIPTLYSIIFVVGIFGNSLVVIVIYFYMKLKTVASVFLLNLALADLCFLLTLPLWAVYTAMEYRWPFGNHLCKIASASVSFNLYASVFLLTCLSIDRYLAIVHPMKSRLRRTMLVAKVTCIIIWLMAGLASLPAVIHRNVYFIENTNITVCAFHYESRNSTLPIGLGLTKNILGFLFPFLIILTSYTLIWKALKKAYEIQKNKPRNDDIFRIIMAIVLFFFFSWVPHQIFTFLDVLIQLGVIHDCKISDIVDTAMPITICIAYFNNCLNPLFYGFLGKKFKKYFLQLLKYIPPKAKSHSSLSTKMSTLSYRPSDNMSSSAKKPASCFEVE
Procedure, shortened: (§1)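 Rat isolated adrenal membrane homogenates with 10^-6 M PD123177 present to isolate the AT1 site. Radioligand is [125I][Sar1,Ile8]Ang II. IC50 is the concentration giving 50% displacement of total specifically bound radioligand. Run in duplicate against DuP 753 and saralasin as internal standards. Intraassay variability 5%, interassay 20%.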

[3] = target: T3, Type-2 angiotensin II receptor (Rattus norvegicus, UniProt P35351); assay: Inhibition of [125I]-[Sar1,Ile8]Ang II binding at rat angiotensin II (type 2) receptor.
T3 sequence (P35351 whole entry): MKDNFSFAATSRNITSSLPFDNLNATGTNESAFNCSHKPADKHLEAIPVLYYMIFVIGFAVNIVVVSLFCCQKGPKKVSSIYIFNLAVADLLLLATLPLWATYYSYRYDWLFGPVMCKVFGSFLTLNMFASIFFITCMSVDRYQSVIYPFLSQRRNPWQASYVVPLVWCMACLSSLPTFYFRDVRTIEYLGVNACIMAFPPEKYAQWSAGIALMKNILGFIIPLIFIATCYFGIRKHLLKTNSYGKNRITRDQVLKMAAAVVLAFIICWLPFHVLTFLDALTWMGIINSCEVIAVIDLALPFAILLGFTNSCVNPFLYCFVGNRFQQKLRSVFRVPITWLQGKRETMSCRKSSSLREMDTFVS
Procedure, shortened: (§2)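 AT2 binding uses rat isolated adrenal membrane homogenates with 10^-6 M losartan present. [125I][Sar1,Ile8]Ang II is the radioligand, and IC50 is 50% displacement of total specifically bound label. Duplicate determinations include DuP 753 and saralasin as internal standards. Intraassay variability 5%, interassay 20%.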

Rattus norvegicus = assay: Effective dose to lower blood pressure by 30 mmHg in renal hypertensive rats on peroral administration.; type: functional; conditions: po
Procedure, shortened: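 Conscious renal artery-ligated hypertensive rats were dosed orally; vehicle was 0.05 mg/mL Na2CO3 in 0.5% methocel. Mean arterial pressure was monitored, n=6-9 per group. ED30 is the dose that lowers blood pressure by 30 mmHg.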

[4] = target: T2, Angiotensin II receptor (AT-1) type-1; assay: Inhibitory concentration against Angiotensin II receptor type 1 with [125I]-[Sar1,Ile8]Ang II; type: protein assay; procedure, shortened: as §1
[5] = target: T1, Angiotensin II receptor (Rattus norvegicus); assay: Relative inhibition of angiotensin II receptor types 1 and 2; type: protein assay
[6] = target: T3, Type-2 angiotensin II receptor; assay: Inhibitory concentration against Angiotensin II receptor type 2 with [125I]-[Sar1,Ile8]Ang II; procedure, shortened: as §2
[7] = target: T1, Angiotensin II receptor (Rattus norvegicus); assay: Relative inhibition of angiotensin II type 2 and angiotension II type 1 receptors in modified assay; type: protein assay
Procedure, shortened: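 Rat adrenal membrane homogenates with [125I][Sar1,Ile8]Ang II as radioligand. AT1 sites were measured with 10^-6 M PD123177 present and AT2 sites with 10^-6 M losartan present. IC50 is the concentration giving 50% displacement of specifically bound radioligand, run in duplicate against DuP 753 and saralasin standards. Intra-assay variability was 5% and inter-assay 20%. The value is the AT2 IC50 divided by the AT1 IC50.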

IC50 ratio [1] | IC50 [2] | IC50 [3] | IC50 [4] | IC50 ratio [5] | IC50 [6] | IC50 ratio [7] | SMILES | ED30 (Rattus norvegicus)
33 | 0.3 nM | 10 nM |  |  |  |  | CCCCOC(=O)NS(=O)(=O)c1ccccc1-c1ccc(Cn2c(CCC)nc(CC)c2C(=O)CCN(CCCC)C(=O)c2ccccc2)c(F)c1 | 
1.4 | 0.7 nM | 1 nM |  |  |  |  | CCCc1nc(CC)c(C(=O)CCN(C(=O)c2ccncc2)c2cccnc2)n1Cc1ccc(-c2ccccc2S(=O)(=O)NC(=O)OCCC(C)C)cc1F | 0.4 mg/kg
 | 1 nM | 3 nM | 0.1 nM | 3 | 40 nM |  | CCCc1nc(CC)c(C(=O)OC)n1Cc1ccc(-c2ccccc2S(=O)(=O)NC(=O)OCCC(C)C)cc1F | 
3.3 | 0.3 nM | 1 nM |  |  |  |  | CCCc1nc(CC)c(C(=O)CCN(C(=O)c2cccnc2)c2cccnc2)n1Cc1ccc(-c2ccccc2S(=O)(=O)NC(=O)OCCC(C)C)cc1 | 
1.09 | 0.45 nM | 0.49 nM |  |  |  |  | CCCc1nc(CC)c(C(=O)CCN(C(=O)CC)c2cccnc2)n1Cc1ccc(-c2ccccc2S(=O)(=O)NC(=O)OCCC(C)C)cc1F | 0.26 mg/kg
0.25 | 0.4 nM | 0.1 nM |  |  |  |  | CCCc1nc(CC)c(C(=O)CCN(C(=O)c2ccncc2)c2ccccc2)n1Cc1ccc(-c2ccccc2S(=O)(=O)NC(=O)OCCC(C)C)cc1F | < 3 mg/kg
231 | 3 nM |  | 0.16 nM | 2.3 | 37 nM |  | CCCCOC(=O)NS(=O)(=O)c1ccccc1-c1ccc(Cn2c(CCC)nc(CC)c2C(=O)OC)c(Cl)c1 | 
2.5 | 0.4 nM | 1 nM |  |  |  |  | CCCC(=O)N(CCC(=O)c1c(CC)nc(CCC)n1Cc1ccc(-c2ccccc2S(=O)(=O)NC(=O)OCCC(C)C)cc1)c1cccnc1 | 
0.7 | 0.25 nM | 0.18 nM |  |  |  |  | CCCCOC(=O)NS(=O)(=O)c1ccccc1-c1ccc(Cn2c(CCC)nc(CC)c2C(=O)CCN(C(=O)c2ccccc2)c2ccccc2)c(F)c1 | 1.57 mg/kg
3.3 | 0.3 nM | 1 nM |  |  |  |  | CCCc1nc(CC)c(C(=O)CCN(C(=O)C(C)C)c2cccnc2)n1Cc1ccc(-c2ccccc2S(=O)(=O)NC(=O)OCCC(C)C)cc1F | 
0.78 | 0.32 nM | 0.25 nM |  |  |  |  | CCCC(=O)N(CCC(=O)c1c(CC)nc(CCC)n1Cc1ccc(-c2ccccc2S(=O)(=O)NC(=O)OCCC(C)C)cc1F)c1cccnc1 | 0.27 mg/kg
7.5 | 0.4 nM | 3 nM |  |  |  |  | CCCc1nc(CC)c(C(=O)CCN(C(C)=O)c2cccnc2)n1Cc1ccc(-c2ccccc2S(=O)(=O)NC(=O)OCCC(C)C)cc1F | 
0.31 | 0.52 nM | 0.16 nM |  |  |  |  | CCCc1nc(CC)c(C(=O)CCN(C(=O)c2cccnc2)c2ccccn2)n1Cc1ccc(-c2ccccc2S(=O)(=O)NC(=O)OCCC(C)C)cc1F | 0.9 mg/kg
 | 0.1 nM | 0.06 nM |  |  |  |  | CCCc1nc(CC)c(C(=O)CCN(C(=O)c2ccccc2)c2ccccc2)n1Cc1ccc(-c2ccccc2S(=O)(=O)NC(=O)OCCC(C)C)cc1F | 
1 | 1 nM | 1 nM | 0.09 nM |  | 10 nM | 111 | CCCCOC(=O)NS(=O)(=O)c1ccccc1-c1ccc(Cn2c(CCC)nc(CC)c2C(C)=O)c(F)c1 | 
0.44 | 0.5 nM | 0.22 nM |  |  |  |  | CCCc1nc(CC)c(C(=O)CCN(C(=O)c2cccnc2)c2cccnc2)n1Cc1ccc(-c2ccccc2S(=O)(=O)NC(=O)OCCC(C)C)cc1F | 0.26 mg/kg
0.75 | 0.2 nM | 0.15 nM |  |  |  |  | CCCCOC(=O)NS(=O)(=O)c1ccccc1-c1ccc(Cn2c(CCC)nc(CC)c2C(=O)CCN(C(=O)CCC)c2ccccc2)c(F)c1 | 1.5 mg/kg

Source: ChEMBL document CHEMBL1128745 (J Med Chem, 1995)
